High-throughput results from PubChem BioAssay.
This is a sample that favours compounds with a hit; in the whole collection about 9.2% have one here.
Autophagy HCS = autophagy modulators in MEF cells, primary screen, imaging, high-content, MEF GFP-LC3; MEF GFP-LC3 puncta imaging; test concentration mostly 10 µM; calls only at 10 µM (by protocol); actives 0.98% (n = 190,000); AID 463193, 2010;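 active means percentage of spot-positive cells more than 3 SD above its plate mean, without a fluorescence outlier flag or 80% toxicity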
PTEN del growth = growth suppression of PTEN-null HCT116, primary screen, cell-based, CellTiter-Glo | HCT116 PTEN-null viability, 60 h; stronger effect = lower value | viability, % at 10 µM | actives 1.2% (n = 140,000);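 active means viability at or below a set limit, 4 SD under the median of all tested compounds, cut at about 3.7% in these data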;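 further: PTEN knockout HCT116 line with beta catenin targeted HCT116 as companion control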
Dynein cargo inh = inhibitors of GR-EGFP nuclear translocation, primary screen, dynein cargo transport inhibitor project, imaging, high-content, 3617.4 mouse cells; test concentration mostly 20 µM; stimulated with dexamethasone, 1 µM; stronger effect = lower value; z-score, hits read low; actives 0.47% (n = 220,000);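 active means plate z-score of nuclear minus cytoplasmic receptor signal below a set negative limit, without overly bright fluorescence or cell loss, cut at about -3.5 in these data, passing the limit was not always enough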;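 further: z-score of nuclear minus cytoplasmic ring GR-EGFP intensity difference per well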
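Buffer or medium – tet-free medium with charcoal-stripped serum · Signal – automated 10x imaging of fixed Hoechst-stained cells · Also added – dexamethasone agonist, 1.0 µM final, for 30 min · Incubation – induction 48 h, compound 1 h, agonist 30 min · Read-out – GR-EGFP nuclear translocation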
L major viab = Leishmania major promastigote growth inhibition, primary screen | AID 1063, 2008 | Leishmania major promastigotes, resazurin fluorescence viability | actives 9% (n = 200,000) | inhibition, % at 10 µM; in the data active means inhibition above about 50%;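 further: promastigotes grown with compound for 44 hours at 28 °C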
bCat KO growth = primary screen for growth suppressors in beta-catenin knockout HCT116 cells (colon tumor, human). HCT116 beta-catenin knockout viability, CellTiter-Glo, 60 h; stronger effect = lower value. AID 818, 2007. viability, % at 10 µM. actives 1.5% (n = 140,000);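 active means viability at or under a set limit, the compound median less 4 SD, cut at about 6% in these data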
Hits are given with their value; n = inactive; x = no result shown; + = active, no number.

SMILES	Autophagy HCS	PTEN del growth	Dynein cargo inh	L major viab	bCat KO growth
COc1cc(/C=C/C(=O)N2C(=O)c3cccc(N)c3C2=O)cc(OC)c1OC	n	n	n	n	4.5
CCOc1ccccc1CN1CCN(Cc2[nH]c3ccccc3c2C)CC1CCO (centres undefined)	n	x	n	n	x
O=C(CO/N=C/c1ccccc1O)N1CCc2ccccc21	n	n	n	75	n
COc1ccccc1NC(=O)C1=C(C)Nc2nc(-c3ccc(N(C)C)cc3)nn2C1c1ccncc1 (centres undefined)	n	n	n	n	n
CC(C)OP(=O)(OC(C)C)C(Nc1ccccc1)c1ccccc1C(F)(F)F (centres undefined)	n	n	n	94.5	n
Cc1ccccc1OCCOc1ccccc1C=C(C#N)C#N	n	n	n	78.2	n
Cc1cc(=O)[nH]c(N=N/C(=N/Nc2ccc(O)cc2)c2ccccc2)n1	n	n	n	93.8	n
Cc1c(/C=N/NC(=O)c2ccc(O)cc2)c2ccccn2c1C(=O)c1ccc(F)cc1	n	n	n	92	n
Cc1ccc(C(=O)N/C(=C\c2ccc(Cl)cc2)C(=O)NCCCN2CCOCC2)cc1	n	n	n	n	n
O=C(O)COc1ccc(C(=O)c2ccccc2)cc1	n	x	n	n	x
CCOc1ccc2nc(N3CCC(C(=O)N4CCN(C(=O)c5ccco5)CC4)CC3)sc2c1	n	n	n	n	n
COc1cccc(N=Nc2c(=O)[nH]n3c(C)cc(C)nc23)c1	n	n	n	n	n
CCN(CC)c1ccc(N=Cc2ccc(N(CC)CC)cc2O)cc1	n	n	n	100	n
O=C(Nc1ccc(Cl)c(Cl)c1)N1CCSCC1	n	n	n	74	n
C/C(=N\N1C(=O)CSC1=S)c1ccc(Br)cc1	n	x	n	n	x
Cc1ccc(NC(=S)N/N=C/c2ccc([N+](=O)[O-])s2)cc1	n	1.8	n	89.3	1.6
COc1ccc2cc(/C=N/O)c(Cl)nc2c1	n	x	n	n	x
Cn1c(-c2ccc3c(c2)OCO3)cnc1NCc1cccc(O)c1	n	x	n	62.8	x
COc1ccc(C(=S)N2CCN(C)CC2)cc1	n	n	n	85	n
CN1C/C(=C/c2ccsc2)C(=O)/C(=C/c2ccsc2)C1	n	3.1	n	100	3.5
O=C(CCc1ccccc1)NC(c1cccs1)c1cc(Cl)c2cccnc2c1O (centres undefined)	n	x	n	99	x
CC12CCC(C/C1=N/NC(=O)COc1ccccc1Cl)C2(C)C (centres undefined)	n	x	n	n	x
CCCn1c(SCC(=O)N2c3ccccc3CCc3ccccc32)nc2c1c(=O)n(C)c(=O)n2C	n	n	n	n	n
COc1ccc(OC)c(NC(=O)c2ccccc2N(Cc2ccccc2)S(C)(=O)=O)c1	n	x	n	80	x
COCC(C)n1c(=O)sc2ccccc2c1=O (centres undefined)	n	x	n	n	x
SMILES	Autophagy HCS	PTEN del growth	Dynein cargo inh	L major viab	bCat KO growth
CC(C)C(=O)c1cc2c(cc1NC(=O)c1ccccc1)OCCO2	n	n	n	57	n
O=C1c2ccccc2C(=O)N1CCCCN(C(=O)c1cccc([N+](=O)[O-])c1)c1ccc(Cl)cc1	n	n	n	53.6	n
CC1=C(C(=O)Nc2cccnc2)C(c2ccncc2)n2nnnc2N1 (centres undefined)	n	n	n	n	n
Cc1cc(NC(=O)CSc2nnc(C3COc4ccccc4O3)n2N)no1 (centres undefined)	x	x	n	x	x
CCN(CC)C(=O)Oc1ccc(Br)cc1C(=O)Nc1ccc(F)cc1F	x	x	n	x	x
CC(=O)N1CCc2cc(S(=O)(=O)NCCC(=O)N3CCN(Cc4ccccc4)CC3)ccc21	+	n	n	n	n
CC(NCCC(c1ccccc1)c1ccccc1)c1ccccc1 (centres undefined)	+	n	n	80.9	1.9
CN1CCN(c2cc(-c3ccccc3)nc3cc(-c4ccc(F)cc4)nn23)CC1	n	1.3	n	100	3.8
CCNc1nc(NC(C)C)nc(N(C#N)CCOc2ccc(Cl)cc2Cl)n1	n	n	n	96.8	n
Cc1ccc(CNC(=O)c2ccccc2NC(=O)CSc2nnnn2C)cc1	+	n	n	n	n
Cc1ccc(C)c(N2CCN(C(=O)CCCN3C(=S)NC(C)(C)CC3C)CC2)c1 (centres undefined)	n	n	n	n	n
COc1cc(CNCCSc2nnnn2C)cc(Br)c1OCc1ccccc1F	n	n	n	90	n
O=C(Nc1ccc(Cl)cc1Cl)c1n[nH]c(Cn2cncn2)n1	n	n	n	n	n
O=[N+]([O-])c1ccc(Nc2nc(N/N=C/c3cccc(F)c3)nc(N3CCCC3)n2)cc1	n	n	n	n	n
CCN(CC)S(=O)(=O)c1cccc(NC(=O)c2cc3ccccc3o2)c1	n	n	n	81	n
CN(C)CCN1CCc2ccccc21	n	n	n	78.2	n
O=C1c2ccccc2C(=O)N1Cc1cc(-c2ccc(Cl)cc2)no1	n	x	x	n	x
CCS(=O)(=O)Nc1ccc2[nH]c(=O)[nH]c2c1	n	x	n	n	x
OC(COCc1ccc(Cl)cc1)CN1CCN(c2ccccn2)CC1 (centres undefined)	n	n	n	n	n
CC(C)c1ccc(N(CC(=O)NCCSC(C)(C)C)S(C)(=O)=O)cc1	n	n	n	n	n
CCOC(=O)c1sc(-c2ccccc2)cc1NC(=O)Nc1ccc([N+](=O)[O-])cc1	n	n	n	85	n
CCc1ccc(Nc2nnc(SCC(=O)NCCN3C(=O)CSC3=O)s2)cc1	n	n	n	n	n
COc1ccccc1N1CCN(C(=O)C(NS(=O)(=O)c2cccs2)c2ccccc2)CC1 (centres undefined)	n	n	n	n	n
CN1CCN(CCCNC(=O)c2ccc(/C=C3/Sc4ccccc4N(Cc4cccc(Cl)c4)C3=O)cc2)CC1	n	x	n	99.9	x
O=C(/C=C/c1ccc(F)cc1)Nc1cc(S(=O)(=O)N2CCOCC2)ccc1N1CCCC1	n	n	n	n	n
SMILES	Autophagy HCS	PTEN del growth	Dynein cargo inh	L major viab	bCat KO growth
COc1ccc(N2CCCn3c2nc2c3c(=O)n(Cc3ccc(C)cc3)c(=O)n2C)c(OC)c1	n	x	n	n	x
CCOc1cc(C(=O)Nc2ccccc2F)cc(Br)c1OCC	n	n	n	n	n
Cc1nn(Cc2ccc(F)cc2)c(C)c1NC(=O)c1cnn2c1NC(c1ccccc1)CC2C(F)(F)F (centres undefined)	n	n	n	73	n
Cc1cc(Nc2ccccc2Cl)n2nnnc2n1	n	n	n	87	n
COC(=O)c1ccc(-c2noc(CN3C[C@H]4CC[C@H]3C4)n2)cc1	n	x	n	98.2	x
O=C(CSc1nnc(-c2cccnc2)n1Cc1ccco1)N1CCc2ccccc21	n	n	n	n	n
Cc1cccc(N2CCN(C(=O)c3cn4ccccc4n3)CC2C)c1 (centres undefined)	n	x	n	n	x
CC1(C)NC(=O)N(CCCSc2ccc(Cl)cc2)C1=O	n	n	n	n	n
Cc1c(C(=O)Nc2ccncc2)sc2nc(-c3ccccc3)cn12	n	n	n	76	n
